# Experimental data collected from several papers.
# Lines come from different studies, so protocols differ.
# Organism: Staphylococcus aureus
Compound,test,system,conditions,endpoint,value
CC[C@H](C)[C@H](NC(=O)OCC1c2ccccc2-c2ccccc21)C(=O)Sc1cccccc1=O,"microbial growth, broth dilution",ATCC29213,,MIC80,> 100 µM
COc1c(C)c(OS(=O)(=O)c2ccc3ccccc3c2)c(C)c(OS(=O)(=O)c2ccc3ccccc3c2)c1C(=O)/C=C/c1ccccc1,"microbial killing, broth dilution",ATCC25923,,MBC,> 5000 µg/mL
Cc1nn(-c2nc3ccccc3s2)c2c1C(=O)c1ccccc1-2,"microbial growth, well diffusion",NCIM5021,250 µg/mL,inhibition zone,10 mm
O=C(N/N=C/c1ccc([N+](=O)[O-])o1)c1ccc(O)cc1,microbial growth,ATCC700699,,MIC90,15.6 µg/mL
CCCCCCCCCCCCCC(O)CC(O)CO (stereo not shown),"microbial growth, broth dilution",ATCC29213,,IC50,17.2 µg/mL
CC(C)c1cccc(=O)c(O)c1,"microbial growth, broth dilution",ATCC29213,,MIC80,66.7 µM
N#C/C(=C\c1ccc(O)c(O)c1)C(=O)NCc1ccccc1,microbial growth,NCTC8325,,MIC,> 30 µM
O=C(O)CN1C(=O)/C(=C/c2c3ccccc3c(-c3ccc(N(c4ccccc4)c4ccccc4)cc3)c3ccccc23)NC1=S,"microbial killing, broth dilution",ATCC25923,,MBC,> 1000 µg/mL
CNC(=O)c1cc(Oc2ccc(NC(=O)Nc3ccc(Oc4ccccc4)cc3)cc2)ccn1,microbial growth,NCTC8325,,MIC,> 100 µM
CC(C(=O)O)N1C2=NC(c3ccc(Cl)cc3)c3c([nH]c(=O)[nH]c3=O)N2NC1(C)c1ccccc1O (stereo not shown),microbial growth,ATCC25923,"10 µg/mL, 24 h",inhibition zone,14 mm
O=C1NC(=S)S/C1=C\c1c2ccccc2c(-c2ccc(N(c3ccccc3)c3ccccc3)cc2)c2ccccc12,"microbial killing, broth dilution",ATCC43300,,MBC,> 1000 µg/mL
CC(=O)NC[C@H]1CN(c2ccc(N3CCOCC3)c(F)c2)C(=O)O1,"microbial killing, broth dilution",NRS107,,MBC,16 µM
CNC(=O)c1cc(Oc2ccc(NC(=O)NC34CC5CC(CC(C5)C3)C4)cc2)ccn1,microbial growth,NCTC8325,,MIC,> 100 µM
COc1ccc2nc(-n3nc(C(C)C)c4c3-c3ccccc3C4=O)sc2c1,"microbial growth, well diffusion",NCIM5021,1000 µg/mL,inhibition zone,11 mm
C[C@@H]1CCN(C(=O)CC#N)C[C@@H]1N(C)c1ncnc2[nH]ccc12,microbial growth,NCTC8325,,MIC,> 30 µM
CC(C)Cc1nn(-c2nc3ccc(Br)cc3s2)c2c1C(=O)c1ccccc1-2,"microbial growth, well diffusion",NCIM5021,250 µg/mL,inhibition zone,11 mm
O=C(O)CN1C(=O)/C(=C/c2ccc(-c3ccc(N(c4ccccc4)c4ccccc4)cc3)c3ccccc23)NC1=S,"microbial killing, broth dilution",ATCC25923,,MBC,> 1000 µg/mL
CCOC(=O)C1=C(C)N2NC(C)(c3ccccc3O)N(C(Cc3c[nH]c4ccccc34)C(=O)O)C2=NC1c1ccc(Cl)cc1 (stereo not shown),microbial growth,ATCC25923,"15 µg/mL, 24 h",inhibition zone,30 mm
CN[C@H](CC(C)C)C(=O)N[C@H]1C(=O)N[C@@H](CC(N)=O)C(=O)N[C@H]2C(=O)N[C@H]3C(=O)N[C@H](C(=O)N[C@H](C(=O)O)c4cc(O)cc(O)c4-c4cc3ccc4O)[C@H](O)c3ccc(c(Cl)c3)Oc3cc2cc(c3O[C@@H]2O[C@H](CO)[C@@H](O)[C@H](O)[C@H]2O[C@H]2C[C@](C)(N)[C@H](O)[C@H](C)O2)Oc2ccc(cc2Cl)[C@H]1O,"microbial growth, disc diffusion",ATCC29213,"62.5 µg/disc, 24 h",inhibition zone,18 mm
O=C(Sc1cccccc1=O)c1cccc(C(F)(F)F)c1,"microbial growth, broth dilution",ATCC29213,,MIC80,> 100 µM
CC1(C)S[C@@H]2[C@H](NC(=O)[C@H](N)c3ccccc3)C(=O)N2[C@H]1C(=O)O,"microbial growth, agar dilution",ATCC29213,26.93 µM,inhibition,100%
O=C1NC(=S)N/C1=C\c1c2ccccc2c(-c2ccc(N(c3ccccc3)c3ccccc3)cc2)c2ccccc12,"microbial killing, broth dilution",ATCC25923,,MBC,> 1000 µg/mL
CC(C)Cc1nn(-c2nc3ccc(Cl)cc3s2)c2c1C(=O)c1ccccc1-2,"microbial growth, well diffusion",NCIM5021,500 µg/mL,inhibition zone,11 mm
Cc1cc2c(F)c(Oc3ncnn4cc(OC[C@@H](C)O)c(C)c34)ccc2[nH]1,microbial growth,NCTC8325,,MIC,> 30 µM
C#CCCCCCCCCC=CCC(O)CC(O)CO (stereo not shown),"microbial growth, broth dilution",ATCC33591 MRSA,drug-resistant strain,IC50,> 200 µg/mL
Cc1ccc2nc(-c3ccncc3)[nH]c2c1,"microbial growth, broth dilution",ATCC29213 MSSA,,MIC,64 µg/mL
O=C(O)CN1C(=O)/C(=C/c2ccc(-c3ccc(N(c4ccccc4)c4ccccc4)cc3)c3ccccc23)SC1=S,"microbial killing, broth dilution",ATCC25923,,MBC,> 1000 µg/mL
CN1CCC(CNc2ccc3ncc(-c4cccc(OC(F)(F)F)c4)n3n2)CC1,microbial growth,NCTC8325,,MIC,> 30 µM
Cc1ccc2nc(-n3nc(C)c4c3-c3ccccc3C4=O)sc2c1,"microbial growth, well diffusion",NCIM5021,125 µg/mL,inhibition zone,11 mm
O=C1NC(=S)S/C1=C\c1ccc(-c2ccc(N(c3ccccc3)c3ccccc3)cc2)c2ccccc12,"microbial killing, broth dilution",ATCC25923,,MBC,> 1000 µg/mL
O=c1cccccc1SSc1cccccc1=O,"microbial growth, broth dilution",ATCC29213,,MIC80,> 100 µM
O=C1NC(=S)S/C1=C\c1ccc(-c2ccc(N(c3ccccc3)c3ccccc3)cc2)cc1,"microbial killing, broth dilution",ATCC6538,,MBC,> 1000 µg/mL
Cc1nn(-c2nc3ccc(Br)cc3s2)c2c1C(=O)c1ccccc1-2,"microbial growth, well diffusion",NCIM5021,1000 µg/mL,inhibition zone,12 mm
CCN(CCO)CCCOc1ccc2c(Nc3cc(CC(=O)Nc4cccc(F)c4)[nH]n3)ncnc2c1,microbial growth,NCTC8325,,MIC,> 30 µM
COc1ccc2nc(-n3nc(C)c4c3-c3ccccc3C4=O)sc2c1,"microbial growth, well diffusion",NCIM5021,250 µg/mL,inhibition zone,12 mm
C#CCCCCCCCCCCCC(O)CC(O)CO (stereo not shown),"microbial growth, broth dilution",ATCC33591 MRSA,drug-resistant strain,IC50,86.3 µg/mL
O=C(Cc1ccccc1)Sc1cccccc1=O,"microbial growth, broth dilution",ATCC29213,,MIC80,> 100 µM
C#CCCCCC(=O)N1CCN(c2ccccc2)CC1,microbial growth,NCTC8325,,MIC,> 100 µM
CC(C)c1nn(-c2nc3ccc(Cl)cc3s2)c2c1C(=O)c1ccccc1-2,"microbial growth, well diffusion",NCIM5021,500 µg/mL,inhibition zone,11 mm
O=C(O)CN1C(=O)/C(=C/c2ccc(-c3ccc(N(c4ccccc4)c4ccccc4)cc3)cc2)SC1=S,"microbial killing, broth dilution",ATCC43300,,MBC,7.8 µg/mL
